Data taken from ChEMBL document CHEMBL4680120, “Novel anti-Alzheimer phenol-lipoyl hybrids: Synthesis, physico-chemical characterization, and biological evaluation” (Eur J Med Chem, 2020).
In brackets after ≈: the same amount, converted by molar mass. Activity calls are given as the source filed them. The calls are words filed in the database; no cut-off is given here.

Assays:
[1] = Solubility of compound in water by HPLC analysis; format: physicochemical
[2] = Stability in simulated gastric fluid at pH 1.2 assessed as relative difference measured after 15 mins in presence of pepsin by HPLC analysis; format: ADME; conditions: isolated protein, pH 1.2, 0.25 h
Procedure, shortened: (§1)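 Incubation in simulated gastric fluid (pH 1.2, pepsin) or simulated intestinal fluid (pH 6.8, pancreatin). Aliquots deproteinized with ice-cold acetonitrile, centrifuged at 4°C and 12000 rpm for 10 min, filtered, analyzed by HPLC. RD% = (Ci − Cf)/Ci × 100. Stable if RD < 5%. Means of three experiments.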

[3] = Stability in simulated gastric fluid at pH 1.2 assessed as relative difference measured after 30 mins in presence of pepsin by HPLC analysis; format: ADME; conditions: isolated protein, pH 1.2, 0.5 h; procedure, shortened: as §1
[4] = Stability in simulated gastric fluid at pH 1.2 assessed as relative difference measured after 60 mins in presence of pepsin by HPLC analysis; format: ADME; conditions: isolated protein, pH 1.2, 1 h; procedure, shortened: as §1
[5] = Stability in simulated intestinal fluid at pH 6.8 assessed as hydrolysis measured immediately in presence of pancreatin by HPLC analysis; format: ADME; conditions: simulated gi fluid; procedure, shortened: as §1
[6] = Half life in human plasma by HPLC analysis; format: ADME, cell-free
Procedure, shortened: (§2)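 Compound stock added to human plasma pre-warmed to 37°C and diluted with 0.02 M phosphate buffer (pH 7.4) to 80% plasma. 100 μL samples taken over time, quenched with 200 μL cold acetonitrile, centrifuged, and supernatant analyzed by HPLC. t½ and kobs are means of three experiments.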

[7] = Stability in human plasma assessed as observed rate constant by HPLC analysis; format: ADME, cell-free; procedure, shortened: as §2
SH-SY5Y [8] = experiment: Cytotoxicity against human SH-SY5Y cells assessed as reduction in cell viability at 1 to 250 mg/l measured after 48 hrs by MTT assay; format: cell-based; conditions: dose 1-250 mg/L
Procedure, shortened: (§3)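 SH-SY5Y cells grown in DMEM/F12 with 10% FBS and differentiated with retinoic acid (10 μM), seeded at 1×10^4 per well and cultured 24 h. Cells were given hybrids at 1–250 mg/L with or without Aβ1-42 (20 μM) for 48 h. MTT (5 mg/mL) added for 4 h at 37°C, DMSO solubilization, read at 570/630 nm. LDH read at 450 nm. Five independent experiments.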

SH-SY5Y [9] = experiment: Neuroprotective activity against amyloid beta (1 to 42)-induced toxicity in human SH-SY5Y cells assessed as increase in cell viability at 1 to 250 mg/l measured after 48 hrs by MTT assay; format: functional, cell-based; conditions: dose 1-250 mg/L; procedure, shortened: as §3
SH-SY5Y [10] = experiment: Neuroprotective activity against amyloid beta (1 to 42)-induced toxicity in human SH-SY5Y cells assessed as increase in cell viability at 1 to 250 mg/l measured after 48 hrs by LDH release assay; format: functional, cell-based; conditions: dose 1-250 mg/L; procedure, shortened: as §3
[11] = Stability in simulated intestinal fluid at pH 6.8 assessed as relative difference measured after 15 mins in presence of pancreatin by HPLC analysis; format: ADME; conditions: simulated gi fluid, pH 6.8, 0.25 h; procedure, shortened: as §1
[12] = Stability in simulated intestinal fluid at pH 6.8 assessed as relative difference measured after 30 mins in presence of pancreatin by HPLC analysis; format: ADME; conditions: simulated gi fluid, pH 6.8, 0.5 h; procedure, shortened: as §1
[13] = Stability in simulated intestinal fluid at pH 6.8 assessed as relative difference measured after 60 mins in presence of pancreatin by HPLC analysis; format: ADME; conditions: simulated gi fluid, pH 6.8, 1 h; procedure, shortened: as §1
[14] = Stability in simulated intestinal fluid at pH 6.8 assessed as relative difference measured after 120 mins in presence of pancreatin by HPLC analysis; format: ADME; conditions: simulated gi fluid, pH 6.8, 2 h; procedure, shortened: as §1
[15] = Stability in simulated intestinal fluid at pH 6.8 assessed as relative difference measured after 180 mins in presence of pancreatin by HPLC analysis; format: ADME; conditions: simulated gi fluid, pH 6.8, 3 h; procedure, shortened: as §1
SH-SY5Y [16] = experiment: Neuroprotective activity against amyloid beta (1 to 42)-induced apoptosis in human SH-SY5Y cells assessed as early apoptotic cells at IC50 measured after 48 hrs by Annexin-V/Propidium iodide staining based flow cytometry (reference value: 0.74%); format: functional
SH-SY5Y [17] = experiment: Neuroprotective activity against amyloid beta (1 to 42)-induced apoptosis in human SH-SY5Y cells assessed as late apoptotic cells at IC50 measured after 48 hrs by Annexin-V/Propidium iodide staining based flow cytometry (reference value: 33.72%); format: functional
SH-SY5Y [18] = experiment: Neuroprotective activity against amyloid beta (1 to 42)-induced apoptosis in human SH-SY5Y cells assessed as necrotic cells at IC50 measured after 48 hrs by Annexin-V/Propidium iodide staining based flow cytometry (reference value: 6.99%); format: functional
Erythrocyte [19] = experiment: Antioxidant activity in human RBC assessed as increase in total antioxidant capacity level up to 400 ug/ml measured after 72 hrs relative to control; format: functional; conditions: dose microg/ml <=400
Erythrocyte [20] = experiment: Cytoprotective activity against H2O2-induced oxidative damage in human RBC assessed as increase in cell viability measured after 72 hrs by MTT assay; format: functional, cell-based
Erythrocyte [21] = experiment: Cytoprotective activity against H2O2-induced oxidative damage in human RBC assessed as increase in cell viability measured after 72 hrs by LDH release assay; format: functional, cell-based
Procedure, shortened: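 Heparinized whole blood cultured with phytohemagglutinin. Cells were co-incubated with 50 or 100 μM hybrid and H2O2 (25 μM). Viability was read by MTT: lymphocytes at 2×10^5 per well, MTT 4 h at 37°C, formazan dissolved in DMSO, absorbance 570 nm. LDH release was measured on 100 μL medium with a commercial kit. Results are relative to untreated control.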

Erythrocyte [22] = experiment: Cytoprotective activity against H2O2-induced oxidative damage in human RBC assessed as recovery of H2O2-induced cell death at 50 to 100 uM measured after 72 hrs by MTT assay relative to control; format: functional; conditions: dose 50-100 µM
Erythrocyte [23] = experiment: Cytoprotective activity against H2O2-induced oxidative damage in human RBC assessed as recovery of H2O2-induced cell death at 50 to 100 uM measured after 72 hrs by LDH release assay relative to control; format: functional; conditions: dose 50-100 µM
Procedure, shortened: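 Heparinised human whole blood cultured in phytohemagglutinin-containing chromosome medium and co-incubated with hybrids and H2O2 at 37C for 72 h. LDH released into the culture medium was measured with a commercial kit. Triton X-100 served as positive control, with untreated cultures as reference. Cytoprotection was expressed as viability relative to control.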

Erythrocyte [24] = experiment: Cytoprotective activity against H2O2-induced oxidative damage in human RBC assessed as restoration of antioxidant activity measured after 72 hrs by TAC assay; format: functional, cell-based
Erythrocyte [25] = experiment: Cytoprotective activity against H2O2-induced oxidative damage in human RBC assessed as restoration of antioxidant activity at 50 uM measured after 72 hrs by TAC assay relative to control; format: functional
Erythrocyte [26] = experiment: Cytoprotective activity against H2O2-induced oxidative damage in human RBC assessed as restoration of antioxidant activity at 100 uM measured after 72 hrs by TAC assay relative to control; format: functional
SH-SY5Y [27] = experiment: Neuroprotective activity against amyloid beta (1 to 42)-induced apoptosis in human SH-SY5Y cells assessed as decrease in DNA fragmentation at IC50 measured after 48 hrs by Hoechst 33258 staining based fluorescence microscopic assay; format: functional, cell-based
Procedure, shortened: (§4)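 Differentiated SH-SY5Y cells, 4×10^4 per well, exposed 48 h to Aβ1-42 (20 μM) with or without hybrid. Fixed in 4% paraformaldehyde for 30 min, stained with Hoechst 33258 for 15 min. Nuclear chromatin condensation and DNA fragmentation scored by fluorescence microscopy at ×200.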

SH-SY5Y [28] = experiment: Neuroprotective activity against amyloid beta (1 to 42)-induced apoptosis in human SH-SY5Y cells assessed as decrease in DNA condensation at IC50 measured after 48 hrs by Hoechst 33258 staining based fluorescence microscopic assay; format: functional, cell-based; procedure, shortened: as §4
Erythrocyte [29] = experiment: Cytoprotective activity against H2O2-induced oxidative damage in human RBC assessed as restoration of antioxidant activity at 50 to 100 uM measured after 72 hrs by TAC assay relative to control; format: functional; conditions: dose 50-100 µM

O=C(CCCCC1CCSS1)NCCCOC(=O)Cc1ccc(O)c(O)c1 (stereo not drawn)
solubility [1]: 933 µg/mL (≈ 2260 µM) | fold change (FC) [2]: 72.4% | fold change (FC) [3]: 86.54% | fold change (FC) [4]: 100% | Stabilty [5]: Unstable | half-life [6]: 0.75 h | K [7]: 0.93 h⁻¹ | Activity (SH-SY5Y [8]): Non-Toxic | Activity (SH-SY5Y [9]): Active | Activity (SH-SY5Y [10]): Active

COc1ccc(/C=C/C(=O)OCCOCCNC(=O)CCCCC2CCSS2)cc1OC (stereo not drawn)
solubility [1]: 10 µg/mL (≈ 20.7 µM) | fold change (FC) [2]: 5.6% | fold change (FC) [3]: 7.35% | fold change (FC) [4]: 30.76% | fold change (FC) [11]: 12.01% | fold change (FC) [12]: 21.06% | fold change (FC) [13]: 27.2% | fold change (FC) [14]: 31.38% | fold change (FC) [15]: 40.3% | half-life [6]: 17.2 h | K [7]: 0.042 h⁻¹ | Activity (SH-SY5Y [8]): Non-Toxic | Activity (SH-SY5Y [9]): Active | Activity (SH-SY5Y [10]): Active | Activity (SH-SY5Y [16]): 2.85% | Activity (SH-SY5Y [17]): 15.39% | Activity (SH-SY5Y [18]): 1.6% | Activity (Erythrocyte [19]): 2% | Activity (Erythrocyte [20]): Dose-dependent effect | Activity (Erythrocyte [21]): Dose-dependent effect | Activity (Erythrocyte [22]): 0.5% | Activity (Erythrocyte [23]): 0.4% | Activity (Erythrocyte [24]): Dose-dependent effect | Activity (Erythrocyte [25]): 12.5% | Activity (Erythrocyte [26]): 29.2%

COc1ccc(CC(=O)NCCCNC(=O)CCCCC2CCSS2)cc1OC (stereo not drawn)
solubility [1]: 42 µg/mL (≈ 95.3 µM) | fold change (FC) [2]: 2.9% | fold change (FC) [3]: 1.89% | fold change (FC) [4]: 4.03% | fold change (FC) [11]: 0.45% | fold change (FC) [12]: 0.73% | fold change (FC) [13]: 0.9% | fold change (FC) [14]: 1.32% | fold change (FC) [15]: 2.09% | half-life [6]: > 12 h | Activity (SH-SY5Y [8]): Non-Toxic | Activity (SH-SY5Y [9]): Active | Activity (SH-SY5Y [10]): Active | Activity (SH-SY5Y [27]): Active | Activity (SH-SY5Y [28]): Active | Activity (SH-SY5Y [16]): 3.51% | Activity (SH-SY5Y [17]): 16.01% | Activity (SH-SY5Y [18]): 1.66% | Activity (Erythrocyte [19]): 4.2% | Activity (Erythrocyte [20]): Dose-dependent effect | Activity (Erythrocyte [21]): Dose-dependent effect | Activity (Erythrocyte [22]): 0.5% | Activity (Erythrocyte [23]): 0.4% | Activity (Erythrocyte [24]): Dose-dependent effect

COc1ccc(CC(=O)OCCCNC(=O)CCCCC2CCSS2)cc1OC (stereo not drawn)
solubility [1]: 110 µg/mL (≈ 249 µM) | fold change (FC) [2]: 15.23% | fold change (FC) [3]: 35.89% | fold change (FC) [4]: 60.98% | Stabilty [5]: Unstable | half-life [6]: 0.62 h | K [7]: 1.146 h⁻¹ | Activity (SH-SY5Y [8]): Non-Toxic | Activity (SH-SY5Y [9]): Active | Activity (SH-SY5Y [10]): Active

O=C(CCCCC1CCSS1)NCCCNC(=O)Cc1ccc(O)c(O)c1 (stereo not drawn)
solubility [1]: 235 µg/mL (≈ 570 µM) | fold change (FC) [2]: 15.27% | fold change (FC) [3]: 47.45% | fold change (FC) [4]: 65.48% | fold change (FC) [11]: 5.6% | fold change (FC) [12]: 30.4% | fold change (FC) [13]: 56.3% | fold change (FC) [14]: 70% | fold change (FC) [15]: 90.2% | half-life [6]: 9.21 h | K [7]: 0.08 h⁻¹ | Activity (SH-SY5Y [8]): Non-Toxic | Activity (SH-SY5Y [9]): Active | Activity (SH-SY5Y [10]): Active | Activity (SH-SY5Y [16]): 3.88% | Activity (SH-SY5Y [17]): 13.72% | Activity (SH-SY5Y [18]): 1.23% | Activity (Erythrocyte [19]): 26.5% | Activity (Erythrocyte [20]): Dose-dependent effect | Activity (Erythrocyte [21]): Dose-dependent effect | Activity (Erythrocyte [22]): 0.5% | Activity (Erythrocyte [23]): 0.4% | Activity (Erythrocyte [24]): Dose-dependent effect | Activity (Erythrocyte [29]): 79.2%
